Experimental data taken from ChEMBL document CHEMBL1128546 (J Med Chem, 1995).

Assays:
Oryctolagus cuniculus [1] = species on record: Oryctolagus cuniculus; assay: Maximum vein contraction obtained relative to 5-hydroxytryptamine; format: functional
Oryctolagus cuniculus [2] = species on record: Oryctolagus cuniculus; assay: The compound was tested for functional activity by measuring the contraction of saphenous vein from New Zealand white rabbit
[3] = target: 5-hydroxytryptamine receptor 1D (Homo sapiens, UniProt P28221); assay: Binding affinity to recombinant human 5-hydroxytryptamine 1D receptor alpha
Summary of the method: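 Binding to the cloned human receptor subtype. Values are Ki, given as the mean of one or two independent experiments, each run in duplicate.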

Chain of 5-hydroxytryptamine receptor 1D (P28221 whole entry): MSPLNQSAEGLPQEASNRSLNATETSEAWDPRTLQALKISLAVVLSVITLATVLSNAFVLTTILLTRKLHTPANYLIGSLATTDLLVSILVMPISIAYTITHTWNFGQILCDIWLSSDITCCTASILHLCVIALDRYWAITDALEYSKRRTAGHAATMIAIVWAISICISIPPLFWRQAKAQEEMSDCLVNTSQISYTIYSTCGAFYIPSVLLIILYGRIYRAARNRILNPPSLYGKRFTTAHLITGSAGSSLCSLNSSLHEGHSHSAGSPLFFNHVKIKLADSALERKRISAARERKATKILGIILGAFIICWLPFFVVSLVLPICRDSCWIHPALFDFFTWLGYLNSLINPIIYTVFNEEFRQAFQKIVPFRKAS

Row | Compound | Rel max (Oryctolagus cuniculus [1]) | pD2 (Oryctolagus cuniculus [2]) | Ki [3] [nM]
1 | CNS(=O)(=O)Cc1ccc2[nH]cc(CCN(C)C)c2c1 | 1.26 | 5.75 | 
2 | CN(C)CCc1c[nH]c2ccc(Cn3cncn3)cc12 [RIZATRIPTAN] | 1.42 | 6.15 | 
3 | NCCc1c[nH]c2ccc(OCC(=O)N3CCN(c4ccc(CN)cc4)CC3)cc12 | 0.92 | 6.8 | 0.93
4 | NCCc1c[nH]c2ccc(O)cc12 [SEROTONIN] | 1 |  | 
5 | NCCc1c[nH]c2ccc(OCC(=O)N3CCN(c4ccc(N)cc4)CC3)cc12 | 0.83 | 6.88 | 2.92
6 | CS(=O)(=O)NCc1ccc(N2CCN(C(=O)COc3ccc4[nH]cc(CCN)c4c3)CC2)cc1 | 0.88 | 6.92 | 1
7 | NCCc1c[nH]c2ccc(OCC(=O)N3CCN(c4ccccc4)CC3)cc12 | 0.68 | 7.63 | 1.2
8 | NCCc1c[nH]c2ccc(OCC(=O)N3CCN(c4ccccc4[N+](=O)[O-])CC3)cc12 | 0.87 | 6.33 | 0.58
9 | NCCc1c[nH]c2ccc(OCCCC(=O)N3CCN(c4ccc([N+](=O)[O-])cc4)CC3)cc12 | 1.06 | 6.91 | 1.2
10 | NCCc1c[nH]c2ccc(OCCCCC(=O)N3CCN(c4ccc([N+](=O)[O-])cc4)CC3)cc12 | 0.71 | 6.74 | 2.5
11 | NCCc1c[nH]c2ccc(OCC(=O)N3CCN(c4ccccc4CN)CC3)cc12 | 0.9 | 6.52 | 6.9
12 | NCCc1c[nH]c2ccc(OCC(=O)N3CCN(c4ccc(NC(=O)c5ccccc5)cc4)CC3)cc12 | 0.9 | 7.31 | 1.7
13 | CS(=O)(=O)Nc1ccc(N2CCN(C(=O)COc3ccc4[nH]cc(CCN)c4c3)CC2)cc1 | 1.21 | 7.62 | 0.56
14 | CS(=O)(=O)NCc1ccccc1N1CCN(C(=O)COc2ccc3[nH]cc(CCN)c3c2)CC1 | 0.93 | 6 | 1.8
15 | CC(=O)Nc1ccc(N2CCN(C(=O)COc3ccc4[nH]cc(CCN)c4c3)CC2)cc1 | 1.01 | 6.67 | 
16 | Cc1ccccc1N1CCN(C(=O)COc2ccc3[nH]cc(CCN)c3c2)CC1 | 1.01 | 5.86 | 
17 | CS(=O)(=O)Nc1ccc(N2CCN(C(=O)CCCCCOc3ccc4[nH]cc(CCN)c4c3)CC2)cc1 | 1.05 | 8.33 | 
18 | NCCc1c[nH]c2ccc(OCCCCC(=O)N3CCN(c4ccc(N)cc4)CC3)cc12 | 0.73 | 7.05 | 1.4
19 | CN(C)CCc1c[nH]c2ccc(C[C@H]3COC(=O)N3)cc12 [ZOLMITRIPTAN] | 1.48 | 6.13 | 0.92
20 | CN(C)S(=O)(=O)Nc1ccc(N2CCN(C(=O)COc3ccc4[nH]cc(CCN)c4c3)CC2)cc1.Cl.O | 0.96 | 7.2 | 0.26
21 | N#Cc1ccccc1N1CCN(C(=O)COc2ccc3[nH]cc(CCN)c3c2)CC1 | 1.22 | 7.42 | 0.92
22 | NCCc1c[nH]c2ccc(OCCCCCC(=O)N3CCN(c4ccc([N+](=O)[O-])cc4)CC3)cc12 | 0.73 | 7 | 0.34
23 | NCCc1c[nH]c2ccc(OCCCCCC(=O)N3CCN(c4ccc(N)cc4)CC3)cc12 | 0.79 | 8.09 | 0.38
24 | NCCc1c[nH]c2ccc(OCC(=O)N3CCN(c4ccc([N+](=O)[O-])cc4)CC3)cc12 | 0.52 | 6.12 | 0.42
